{"source": "ChEMBL document CHEMBL4602720", "about": "“Degradation versus Inhibition: Development of Proteolysis-Targeting Chimeras for Overcoming Statin-Induced Compensatory Upregulation of 3-Hydroxy-3-methylglutaryl Coenzyme A Reductase” (J Med Chem, 2020)", "key": {"[1]": {"biological_target": "T1, Protein cereblon/3-hydroxy-3-methylglutaryl-coenzyme A reductase (Cricetulus griseus) (UniProt P00347+G3H338)", "test": "Protac activity at CRBN/HMGCR in Insig-1/Insig-2 deficient Chinese hamster SRD15 cells assessed as HMGCR level at 1 uM after 16 hrs in presence of 1 uM pomalidomide by immunoblotting analysis (reference value: 1)"}, "[2]": {"biological_target": "T2, 3-hydroxy-3-methylglutaryl-coenzyme A reductase (Homo sapiens) (UniProt P04035)", "T2 sequence (whole entry)": "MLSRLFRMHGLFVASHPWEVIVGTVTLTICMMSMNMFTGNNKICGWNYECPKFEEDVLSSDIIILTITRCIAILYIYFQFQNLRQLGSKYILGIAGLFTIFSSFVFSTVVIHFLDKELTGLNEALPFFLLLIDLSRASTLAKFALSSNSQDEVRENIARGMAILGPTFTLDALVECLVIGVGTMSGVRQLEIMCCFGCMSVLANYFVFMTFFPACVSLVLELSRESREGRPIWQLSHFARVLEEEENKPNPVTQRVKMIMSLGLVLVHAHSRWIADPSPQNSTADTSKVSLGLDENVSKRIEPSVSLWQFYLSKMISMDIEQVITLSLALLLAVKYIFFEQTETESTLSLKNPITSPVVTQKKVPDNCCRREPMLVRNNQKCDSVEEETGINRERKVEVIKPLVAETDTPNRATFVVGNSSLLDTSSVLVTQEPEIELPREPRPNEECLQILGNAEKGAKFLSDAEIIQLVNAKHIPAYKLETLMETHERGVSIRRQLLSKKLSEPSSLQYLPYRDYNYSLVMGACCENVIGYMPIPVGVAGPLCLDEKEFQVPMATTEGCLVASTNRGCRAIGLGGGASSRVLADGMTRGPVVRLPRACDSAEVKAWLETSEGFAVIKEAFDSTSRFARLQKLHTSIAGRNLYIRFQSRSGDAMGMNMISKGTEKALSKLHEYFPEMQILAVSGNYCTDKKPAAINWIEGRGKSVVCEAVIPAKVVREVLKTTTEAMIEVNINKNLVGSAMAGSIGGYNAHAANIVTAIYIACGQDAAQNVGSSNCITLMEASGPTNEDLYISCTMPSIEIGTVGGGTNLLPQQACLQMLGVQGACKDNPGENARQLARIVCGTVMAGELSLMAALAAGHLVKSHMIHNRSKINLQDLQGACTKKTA", "test": "Inhibition of GFP-labelled HMGCR (unknown origin) expressed in lentivirus Chinese hamster SRD15 cells assessed as reduction in cholesterol biosynthesis at 1 uM after 16 hrs by Hoechst staining based laser-scanning microscopic method", "type": "cell-based"}, "[3]": {"biological_target": "T3, Protein cereblon/3-hydroxy-3-methylglutaryl-coenzyme A reductase (Homo sapiens) (UniProt P04035+Q96SW2)", "T3 sequence (Q96SW2 whole entry, looked up, one chain of several)": "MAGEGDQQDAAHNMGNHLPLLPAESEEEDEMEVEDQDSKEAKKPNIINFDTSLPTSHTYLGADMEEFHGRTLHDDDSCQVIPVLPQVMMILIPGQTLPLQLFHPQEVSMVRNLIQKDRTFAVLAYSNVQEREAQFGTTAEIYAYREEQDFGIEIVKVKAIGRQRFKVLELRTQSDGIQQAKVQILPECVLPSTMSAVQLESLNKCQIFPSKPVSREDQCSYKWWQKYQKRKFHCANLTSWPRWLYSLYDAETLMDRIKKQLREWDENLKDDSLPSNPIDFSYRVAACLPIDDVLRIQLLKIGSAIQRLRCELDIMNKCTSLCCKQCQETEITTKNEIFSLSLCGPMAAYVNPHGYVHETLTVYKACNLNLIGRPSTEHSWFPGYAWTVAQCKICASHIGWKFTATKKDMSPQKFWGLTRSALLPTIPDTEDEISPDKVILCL", "test": "(§1) Protac activity at human Flag-tagged CRBN/T7-tagged HMGCR expressed in Chinese hamster SRD15 cells transfected with HA-tagged ubiquitin assessed as increase in HMGCR immunoprecipitation 1 uM incubated for 16 hrs followed by atorvastatin addition addition and measured after 5 hrs in presence of MG132 by Western blot analysis", "type": "cell-based"}, "[4]": {"biological_target": "T1, Protein cereblon/3-hydroxy-3-methylglutaryl-coenzyme A reductase (Cricetulus griseus)", "test": "Protac activity at CRBN/HMGCR in Insig-1/Insig-2 deficient Chinese hamster SRD15 cells assessed as induction of HMGCR degradation at 1 uM preincubated for 16 hrs followed by addition of proteasome inhibitor MG132 and further incubated for 3 hrs by Western blot analysis", "summary_of_the_method": "(§2)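 SRD15 cells treated with 1 μM degrader for 16 h, then for 3 h with 10 μM MG132 or with MLN-4924 at the indicated concentrations. HMGCR by immunoblot.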"}, "[5]": {"biological_target": "T1, Protein cereblon/3-hydroxy-3-methylglutaryl-coenzyme A reductase (Cricetulus griseus)", "test": "Protac activity at CRBN/HMGCR in Insig-1/Insig-2 deficient Chinese hamster SRD15 cells assessed as induction of HMGCR degradation at 1 uM preincubated for 16 hrs followed by addition of neddylation inhibitor MLN4924 and further incubated for 3 hrs by Western blot analysis", "summary_of_the_method": "as §2"}, "[6]": {"biological_target": "T1, Protein cereblon/3-hydroxy-3-methylglutaryl-coenzyme A reductase (Cricetulus griseus)", "test": "Protac activity at CRBN/HMGCR in Insig-1/Insig-2 deficient Chinese hamster SRD15 cells assessed as HMGCR level at 1 uM after 16 hrs in presence of 0.1 uM pomalidomide by immunoblotting analysis (reference value: 1)"}, "[7]": {"biological_target": "T3, Protein cereblon/3-hydroxy-3-methylglutaryl-coenzyme A reductase (Homo sapiens)", "test": "as §1, with “pomalidomide” for “atorvastatin”", "type": "cell-based"}, "[8]": {"biological_target": "T1, Protein cereblon/3-hydroxy-3-methylglutaryl-coenzyme A reductase (Cricetulus griseus)", "test": "Protac activity at CRBN/HMGCR in 5'-CCAGAAACUGAAGAUGAAA-3' siRNA transfected in Insig-1/Insig-2 deficient Chinese hamster SRD15 cells assessed as induction of HMGCR degradation at 1 uM after 16 hrs by immunoblotting analysis", "summary_of_the_method": "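SRD15 cells (Insig-1/Insig-2-deficient CHO-7) in Medium A with 5% FBS at 37 °C, 5% CO2; transfected with negative-control or Crbn-targeting siRNA duplexes for 48 h, then given 1 μM degrader for 16 h. HMGCR by SDS-PAGE immunoblot of RIPA lysates. Knockdown efficiency checked by qRT-PCR against hamster GAPDH, comparative CT method. n = 3 independent experiments.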"}, "[9]": {"biological_target": "T1, Protein cereblon/3-hydroxy-3-methylglutaryl-coenzyme A reductase (Cricetulus griseus)", "test": "Protac activity at CRBN/HMGCR in Insig-1/Insig-2 deficient Chinese hamster SRD15 cells assessed as HMGCR level at 1 uM after 16 hrs in presence of 1 uM P22A-Et by immunoblotting analysis (reference value: 1)"}}, "note": "The source made the active and inactive calls. The calls are words filed in the database; no cut-off is given here."}
{"smiles": "CC(C)c1c(C(=O)Nc2ccccc2)c(-c2cccc(OCCCc3cn(CCOCCOCCOCCOCCNc4cccc5c4C(=O)N(C4CCC(=O)NC4=O)C5=O)nn3)c2)c(-c2ccc(F)cc2)n1CC[C@@H](O)C[C@@H](O)CC(=O)O", "note": "(some centres undefined)", "values": [{"measurement": "fold change (FC)", "setting": "[1]", "result": 1}, {"measurement": "inhibition", "setting": "[2]", "result": "Active"}, {"measurement": "Activity", "setting": "[3]", "result": "inactive"}, {"measurement": "Activity", "setting": "[4]", "result": "inactive"}, {"measurement": "Activity", "setting": "[5]", "result": "inactive"}, {"measurement": "fold change (FC)", "setting": "[6]", "result": 0.4}, {"measurement": "Activity", "setting": "[7]", "result": "inactive"}, {"measurement": "Activity", "setting": "[8]", "result": "inactive"}, {"measurement": "fold change (FC)", "setting": "[9]", "result": 1.1}]}
